# Test results: ChEMBL document CHEMBL1123228, “Enantiomers of 3-(3,4-dihydroxyphenyl)- and 3-(3-hydroxyphenyl)-N-n-propylpiperidine: central pre- and postsynaptic dopaminergic effects and pharmacokinetics” (J Med Chem, 1986)
# pKi: −log10 of the molar value.
# Experiments:
# Rattus norvegicus [1] = assay: Level of compound in rat cortex in the absence of tropolone at dose 40 umol/kg; type: functional, organism-based
# Method in brief: (§1)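 Female Wistar rats (170–200 g), compound sc in saline (1 mL/kg), killed 60 min later, with or without tropolone (50 mg/kg ip) before dosing. Striatum, cerebellum and cortex were extracted in perchloric acid, cleaned on Sephadex G10 and analysed by HPLC-ECD (pH 4.0, 15% methanol, 600 mV). Recovery-corrected, n = 3.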
# Rattus norvegicus [2] = assay: Level of compound in rat striatum at dose 8 umol/kg; type: functional, organism-based; method in brief: as §1
# Rattus norvegicus [3] = organism: Rattus norvegicus; assay: Dopa accumulation was evaluated in limbic system of male Sprague-Dawley rat.; type: functional
# Method in brief: (§2)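 Male Sprague-Dawley rats, 200–300 g; drug in saline given sc after NSD 1015 decarboxylase inhibition; Dopa measured by HPLC with electrochemical detection. Dose-response curves from four to six dose levels per substance and brain area; ED50 estimated as the dose giving half-maximal decrease of Dopa level.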
# Rattus norvegicus [4] = assay: Level of compound in rat cortex in the absence of tropolone at dose 8 umol/kg; type: functional, organism-based; method in brief: as §1
# [5] = Ratio of Vmax/Km was measured; type: ADME
# Method in brief: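 Crude COMT from rat liver (KCl homogenate, 105000g supernatant). Incubated at 37 °C in 50 mM phosphate buffer pH 7.4 with 10 mM MgCl2, S-adenosyl-L-methionine ([…] as printed), and substrate at 0.1–0.00125 mM (final concentrations), 15 min. Stopped with perchloric acid; the O-methylated product was measured by HPLC-electrochemical detection. Km and Vmax from Lineweaver-Burk plots of four experiments, each concentration run in triplicate.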
# D(2) dopamine receptor = D(2) dopamine receptor (Rattus norvegicus, UniProt P61169); assay: In vitro affinity against Dopamine receptor D2 using [3H]DP-5,6-ADTN radioligand in rat striatal homogenate.
# D(2) dopamine receptor, sequence (P61169 whole entry): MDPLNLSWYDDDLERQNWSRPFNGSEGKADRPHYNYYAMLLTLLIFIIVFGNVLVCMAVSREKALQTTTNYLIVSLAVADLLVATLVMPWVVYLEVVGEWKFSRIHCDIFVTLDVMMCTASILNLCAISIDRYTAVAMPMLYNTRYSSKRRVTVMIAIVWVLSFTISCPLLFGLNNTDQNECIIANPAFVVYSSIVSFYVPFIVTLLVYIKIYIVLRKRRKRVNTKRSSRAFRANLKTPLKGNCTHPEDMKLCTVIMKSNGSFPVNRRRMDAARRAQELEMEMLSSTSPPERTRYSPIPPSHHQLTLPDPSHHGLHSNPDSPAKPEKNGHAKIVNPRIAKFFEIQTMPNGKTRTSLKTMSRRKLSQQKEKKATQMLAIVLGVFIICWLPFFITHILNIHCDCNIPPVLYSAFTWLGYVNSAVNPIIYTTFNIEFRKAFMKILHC
# Rattus norvegicus [6] = assay: Level of compound in rat cortex by pretreatment of tropolone (50 mg/kg, ip, 30min) at dose 8 umol/kg; type: functional, organism-based; method in brief: as §1
# [7] = Michaelis-Menten constant was measured against adenylate cyclase stimulation of cAMP formation in striatal homogenates; type: ADME, tissue-based; settings: tissue homogenate
# Rattus norvegicus [8] = assay: Presynaptic activity at the level of DA metabolism was determined at dose 45 umol/kg on striatal level of HVA; type: functional
# Method in brief: (§3)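 Female Wistar rats given 45 μmol/kg sc; striatal DOPAC and HVA measured by HPLC with electrochemical detection, compared with saline controls by Student's t test.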
# Rattus norvegicus [9] = assay: Level of compound in rat striatum by pretreatment of tropolone (50 mg/kg, ip, 30min) at dose 40 umol/kg; type: functional, organism-based; method in brief: as §1
# Rattus norvegicus [10] = organism: Rattus norvegicus; assay: Dopa accumulation was evaluated in corpus striatum of male Sprague-Dawley rat.; type: functional; method in brief: as §2
# Rattus norvegicus [11] = assay: Level of compound in rat striatum by pretreatment of tropolone (50 mg/kg, ip, 30min) at dose 8 umol/kg; type: functional, organism-based; method in brief: as §1
# Rattus norvegicus [12] = assay: Level of compound in rat cerebellum at dose 8 umol/kg; type: functional, organism-based; method in brief: as §1
# Rattus norvegicus [13] = assay: Motor activity effect in reserpinized rat with tropolone pretreatment at 5 umol/kg, sc expressed as accumulation counts 0-30 min after treatment; type: functional
# Method in brief: (§4)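 Male Sprague-Dawley rats given reserpine 5 mg/kg ip 18 h before; some also given tropolone 50 mg/kg 30 min before. Compound given sc in the neck, or ip where stated. Locomotion recorded by photocell motility meters, one rat per cage, as accumulated counts over 0–30 min, mean ± SEM.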
# Rattus norvegicus [14] = assay: Level of compound in rat cortex at dose 8 umol/kg; type: functional, organism-based; method in brief: as §1
# Rattus norvegicus [15] = assay: Level of compound in rat cerebellum by pretreatment of tropolone (50 mg/kg, ip, 30min) at dose 8 umol/kg; type: functional, organism-based; method in brief: as §1
# Rattus norvegicus [16] = assay: Level of compound in rat striatum at dose 40 umol/kg; type: functional, organism-based; method in brief: as §1
# Rattus norvegicus [17] = assay: Level of compound in rat cortex at dose 40 umol/kg; type: functional, organism-based; method in brief: as §1
# Rattus norvegicus [18] = assay: Level of compound in rat striatum in the absence of tropolone at dose 40 umol/kg; type: functional, organism-based; method in brief: as §1
# Rattus norvegicus [19] = assay: Level of compound in rat cerebellum in the absence of tropolone at dose 40 umol/kg; type: functional, organism-based; method in brief: as §1
# Rattus norvegicus [20] = organism: Rattus norvegicus; assay: Maximal cAMP production in rat striatal homogenates.; type: functional
# Method in brief: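 cAMP formation in rat striatal homogenates was read with an automated adenylate cyclase assay.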
# Rattus norvegicus [21] = assay: Motor activity effect in reserpinized rat at 50 umol/kg, sc expressed as accumulation counts 0-30 min after treatment; type: functional; method in brief: as §4
# Rattus norvegicus [22] = assay: Level of compound in rat cerebellum at dose 40 umol/kg; type: functional, organism-based; method in brief: as §1
# [23] = tested on: catechol-O-methyl transferase; assay: Michaelis-Menten constant was measured for O-methylation (probably meta) by catechol-O-methyl transferase; type: ADME
# Method in brief: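 Crude rat liver COMT (105000g supernatant) at 37°C for 15 min with 0.1–0.00125 mM substrate, S-adenosyl-L-methionine, 10 mM MgCl2 and 50 mM phosphate pH 7.4 (final). Reaction stopped with perchloric acid; O-methyl product measured by HPLC-ECD. Km from Lineweaver-Burk plots, four experiments, each concentration in triplicate.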
# Rattus norvegicus [24] = assay: Presynaptic activity at the level of DA metabolism was determined at dose 45 umol/kg on striatal level of DOPAC; type: functional; method in brief: as §3
# D(1A) dopamine receptor = D(1A) dopamine receptor (Rattus norvegicus, UniProt P18901); assay: In vitro affinity against Dopamine receptor D1 using [3H]SCH-23390 radioligand in rat striatal homogenate.
# D(1A) dopamine receptor, sequence (P18901 whole entry): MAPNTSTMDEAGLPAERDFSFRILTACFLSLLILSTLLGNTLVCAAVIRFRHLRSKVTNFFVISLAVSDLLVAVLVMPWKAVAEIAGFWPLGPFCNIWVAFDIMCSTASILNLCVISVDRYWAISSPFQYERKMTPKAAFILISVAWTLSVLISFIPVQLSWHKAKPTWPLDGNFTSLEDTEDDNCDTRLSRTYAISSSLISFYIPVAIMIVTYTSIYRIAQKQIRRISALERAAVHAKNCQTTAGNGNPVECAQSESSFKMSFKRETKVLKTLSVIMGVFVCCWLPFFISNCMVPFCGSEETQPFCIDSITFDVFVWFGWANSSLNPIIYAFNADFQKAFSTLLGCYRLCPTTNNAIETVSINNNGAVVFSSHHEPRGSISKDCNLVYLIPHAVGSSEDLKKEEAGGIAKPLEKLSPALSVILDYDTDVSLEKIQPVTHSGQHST
# Rattus norvegicus [25] = assay: Level of compound in rat cerebellum in the absence of tropolone at dose 8 umol/kg; type: functional, organism-based; method in brief: as §1
# Rattus norvegicus [26] = assay: Level of compound in rat cerebellum by pretreatment of tropolone (50 mg/kg, ip, 30min) at dose 40 umol/kg; type: functional, organism-based; method in brief: as §1
# Rattus norvegicus [27] = assay: Level of compound in rat cortex by pretreatment of tropolone (50 mg/kg, ip, 30min) at dose 40 umol/kg; type: functional, organism-based; method in brief: as §1
# Rattus norvegicus [28] = organism: Rattus norvegicus; assay: Dopa accumulation was evaluated in limbic system of male Sprague-Dawley rat; type: functional; method in brief: as §2
# Rattus norvegicus [29] = organism: Rattus norvegicus; assay: Dopa accumulation was evaluated in corpus striatum of male Sprague-Dawley rat; type: functional; method in brief: as §2
# Rattus norvegicus [30] = assay: Level of compound in rat cerebellum at dose 45 umol/kg administered intraperitoneally; type: functional, organism-based
# Method in brief: (§5)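 Female Wistar rats (170–200 g) given 45 μmol/kg ip or sc, killed 60 min later. Striatum, cerebellum and cortex were frozen and homogenised in 0.1 M perchloric acid, purified on Sephadex G10 and analysed by HPLC-ECD. O-methyl metabolite was read at 27% methanol and 750 mV. Values pmol/g tissue, n = 3.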
# Rattus norvegicus [31] = assay: Level of compound in rat intraperitoneally; type: functional, organism-based
# Rattus norvegicus [32] = assay: Level of compound 5 in rat striatum at dose 45 umol/kg administered subcutaneously; type: functional, organism-based; method in brief: as §5
# Rattus norvegicus [33] = assay: Motor activity effect in reserpinized rat at 13 umol/kg, sc expressed as accumulation counts 0-30 min after treatment; type: functional
# Rattus norvegicus [34] = assay: Level of compound 5 in rat cortex at dose 45 umol/kg administered intraperitoneally; type: functional, organism-based; method in brief: as §5
# Rattus norvegicus [35] = assay: Level of compound in rat cerebellum at dose 45 umol/kg administered subcutaneously; type: functional, organism-based; method in brief: as §5
# Rattus norvegicus [36] = assay: Level of compound in rat striatum at dose 45 umol/kg administered subcutaneously.; type: functional, organism-based; method in brief: as §5
# Rattus norvegicus [37] = assay: Level of compound 5 in rat cerebellum at dose 45 umol/kg administered subcutaneously; type: functional, organism-based; method in brief: as §5
# Rattus norvegicus [38] = assay: Level of compound in rat cortex at dose 45 umol/kg administered intraperitoneally; type: functional, organism-based; method in brief: as §5
# Rattus norvegicus [39] = assay: Level of compound 5 in rat cerebellum at dose 45 umol/kg administered intraperitoneally; type: functional, organism-based; method in brief: as §5
# Rattus norvegicus [40] = assay: Level of compound in rat cortex at dose 45 umol/kg administered subcutaneously; type: functional, organism-based; method in brief: as §5
# Rattus norvegicus [41] = assay: Level of compound 5 in rat intraperitoneally; type: functional, organism-based; method in brief: as §5
# Rattus norvegicus [42] = assay: Level of compound 5 in rat cortex at dose 45 umol/kg administered subcutaneously; type: functional, organism-based; method in brief: as §5
SMILES,Level (Rattus norvegicus [1]) [pmol/g],Level (Rattus norvegicus [2]) [pmol/g],Level (Rattus norvegicus [4]) [pmol/g],Ratio [5],pKi (D(2) dopamine receptor),Level (Rattus norvegicus [6]) [pmol/g],Km [7] [µM],Control (Rattus norvegicus [8]) [%],Level (Rattus norvegicus [9]) [pmol/g],Level (Rattus norvegicus [11]) [pmol/g],Level (Rattus norvegicus [12]) [pmol/g],Motor activity (Rattus norvegicus [13]),Level (Rattus norvegicus [14]) [pmol/g],Level (Rattus norvegicus [15]) [pmol/g],Level (Rattus norvegicus [16]) [pmol/g],Level (Rattus norvegicus [17]) [pmol/g],Level (Rattus norvegicus [18]) [pmol/g],Level (Rattus norvegicus [19]) [pmol/g],Production (pM (mg of protein)-1) (Rattus norvegicus [20]),Control (Rattus norvegicus [24]) [%],further results
CCCN1CCC[C@@H](c2ccc(O)c(O)c2)C1,167,2330,16,485,7.92,3250,21,65,9720,2540,2020,69,3410,2290,10300,17000,61,63,138,83,ED50 (Rattus norvegicus [3]): 8.5 µmol/kg; ED50 (Rattus norvegicus [10]): 8.2 µmol/kg; Motor activity (Rattus norvegicus [21]): 78; Level (Rattus norvegicus [22]): 9160 pmol/g; Km [23]: 77 µM; pKi (D(1A) dopamine receptor): 4.87; Level (Rattus norvegicus [25]): 10 pmol/g; Level (Rattus norvegicus [26]): 9330 pmol/g; Level (Rattus norvegicus [27]): 13200 pmol/g
CCCN1CCC[C@H](c2ccc(O)c(O)c2)C1,227,1620,18,346,7.96,2050,65,49,5850,1380,1550,20,2750,1910,6000,9540,112,150,46,65,ED50 (Rattus norvegicus [28]): 6.2 µmol/kg; ED50 (Rattus norvegicus [29]): 7 µmol/kg; Motor activity (Rattus norvegicus [21]): 24; Level (Rattus norvegicus [22]): 4340 pmol/g; Km [23]: 121 µM; pKi (D(1A) dopamine receptor): 4.24; Level (Rattus norvegicus [25]): 22 pmol/g; Level (Rattus norvegicus [26]): 7200 pmol/g; Level (Rattus norvegicus [27]): 8470 pmol/g
CCCN1CCC[C@H](c2cccc(O)c2)C1,,,,,,,,32,,,,,,,,,,,,50,Level (Rattus norvegicus [30]): 4910 pmol/g; Level (Rattus norvegicus [31]): 7040 pmol/g; Level (Rattus norvegicus [32]): 93 pmol/g; ED50 (Rattus norvegicus [28]): 1 µmol/kg; Motor activity (Rattus norvegicus [33]): 78; Level (Rattus norvegicus [34]): 243 pmol/g; Level (Rattus norvegicus [35]): 15200 pmol/g; Level (Rattus norvegicus [36]): 17600 pmol/g; Level (Rattus norvegicus [37]): 114 pmol/g; Level (Rattus norvegicus [38]): 7410 pmol/g; ED50 (Rattus norvegicus [29]): 1.3 µmol/kg; Level (Rattus norvegicus [39]): 98 pmol/g; Level (Rattus norvegicus [40]): 18300 pmol/g; Level (Rattus norvegicus [41]): 151 pmol/g; Level (Rattus norvegicus [42]): 211 pmol/g
